Screening data deposited in PubChem BioAssay by Broad Institute.
Shown is part of a subset that was picked to be rich in hits.
T cruzi growth-1 – blocks T. cruzi growth in NIH3T3 culture | inhibition, % at 8.34 µM | hit rate 5.9% among 77,000 | T. cruzi beta-gal in NIH3T3, GalScreen luminescence, 90 h;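 active means mean inhibition above about 93%, with at least 55% of replicates each passing it, limit read from the data, passing the limit was not always enough; inconclusive means only one of those two conditions holds; inactive means neither condition holds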
IDH1 R132H inh – IDH1 R132H (human) inhibition. IDH1 R132H reductase, diaphorase/resazurin fluorescence, 60 min. inhibition, % at 10 µM. hit rate 0.18% among 70,000. AID 624101; in the data active means inhibition above about 34%; inconclusive means no clear call, values can overlap the other calls; inactive means below about 11%;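 further: 0% = DMSO and 100% = no enzyme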
Target sequence (O75874 whole entry R132H): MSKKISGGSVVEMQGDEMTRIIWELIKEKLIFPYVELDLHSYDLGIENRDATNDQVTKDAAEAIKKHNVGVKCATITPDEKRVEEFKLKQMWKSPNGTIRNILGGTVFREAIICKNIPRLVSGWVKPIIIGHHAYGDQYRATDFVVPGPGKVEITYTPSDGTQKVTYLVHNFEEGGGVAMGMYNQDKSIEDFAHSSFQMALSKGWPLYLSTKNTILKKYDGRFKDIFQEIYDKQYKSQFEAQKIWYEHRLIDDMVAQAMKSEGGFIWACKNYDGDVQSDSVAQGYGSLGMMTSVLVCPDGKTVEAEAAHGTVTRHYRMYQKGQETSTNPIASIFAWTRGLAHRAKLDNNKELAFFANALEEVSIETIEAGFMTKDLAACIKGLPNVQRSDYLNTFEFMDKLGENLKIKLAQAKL
KDM4C inh – blocks human GASC-1 (KDM4C) demethylase activity | Q9H3R0 | GST-KDM4C 2-372, H3K9me3 peptide, LANCE TR-FRET | inhibition, % at 12.5 µM | hit rate 0.15% among 96,000 | AID 720574;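 active means mean replicate inhibition above about 25%, with at least 55% of replicates also reaching it, limit read from the data, passing the limit was not always enough; inconclusive means only one of those two conditions met; inactive means neither condition met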
Target sequence (Q9H3R0 2-372 limits assumed): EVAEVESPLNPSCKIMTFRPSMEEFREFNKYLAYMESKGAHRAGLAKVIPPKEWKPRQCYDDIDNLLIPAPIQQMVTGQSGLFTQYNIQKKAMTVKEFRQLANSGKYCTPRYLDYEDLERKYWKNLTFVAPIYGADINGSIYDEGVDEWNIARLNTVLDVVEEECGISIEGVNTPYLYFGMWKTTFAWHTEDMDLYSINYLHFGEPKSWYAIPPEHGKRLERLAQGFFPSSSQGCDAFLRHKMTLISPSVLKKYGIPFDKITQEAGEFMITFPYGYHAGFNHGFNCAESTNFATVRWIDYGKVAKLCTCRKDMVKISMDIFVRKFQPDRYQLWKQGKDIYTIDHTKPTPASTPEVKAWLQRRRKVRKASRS
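Test system – GST-tagged GASC-1 (JMJD2C) catalytic fragment, aa 2-372 · Medium – HEPES buffer, pH 7.5, plus ascorbate · Reagent – H3K9me3 peptide with Fe(II)/2OG · Compound – one test concentration per compound · Timing – 30 min reaction, 60 min detection, RT · Technique – TR-FRET with Eu antibody and ULight streptavidin, EDTA stop · Read-out basis – inhibition from TR-FRET ratio decrease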
T cruzi growth-2 – inhibitors of T. cruzi proliferation; T. cruzi beta-gal in NIH3T3, GalScreen luminescence, 90 h; AID 651739; shares compounds with T cruzi growth-1; hit rate 72% among 5,600; inhibition, % at 8.35 µM;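 active means mean replicate inhibition above about 95% and at least 55% of replicates individually reaching it, limit read from the data; inconclusive means only one of the two criteria is met; inactive means neither criterion is met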
T cruzi growth-3 – inhibitors of T. cruzi proliferation; inhibition, % at 2.09 µM; shares compounds with T cruzi growth-1; AID 651740; T. cruzi beta-gal in NIH3T3, GalScreen luminescence, 90 h; hit rate 21% among 5,600;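 active means mean inhibition above about 95%, with at least 55% of replicates also reaching it, limit read from the data; inconclusive means meets just one of the two conditions; inactive means meets neither condition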;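 further: plate controls were neutral control median for no effect and positive control median for full effect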
3T3 cytotox – cytotoxicity in mouse NIH/3T3 fibroblasts | AID 651742 | cytotoxicity (signal decrease), % at 8.35 µM | hit rate 14% among 5,600 | shares compounds with T cruzi growth-1 | NIH/3T3 viability, CellTiter-Glo ATP luminescence, 90 h;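 active means mean signal decrease across replicates above about 35% based on untreated-well scatter, with enough replicates individually passing, limit read from the data; inconclusive means no rule stated though some were filed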;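 further: 0% = median of neutral control wells and 100% = median of positive control wells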
NIH3T3 tox 2 – NIH/3T3 (mouse) viability loss. NIH/3T3 viability, CellTiter-Glo ATP luminescence, 90 h. shares compounds with T cruzi growth-1. hit rate 56% among 5,600. AID 651744. inhibition, % at 24.9 µM;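 active means mean loss of cell viability signal at or above a set limit, and enough replicates individually reaching it; inconclusive means meets only the mean limit or only the replicate share; inactive means meets neither condition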;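 further: 0% = median of neutral control wells and 100% = median of positive control wells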
Active calls of the source: *; u = inconclusive; x = no result shown.

SMILES | T cruzi growth-1 | IDH1 R132H inh | KDM4C inh | others
C[C@H](CO)N1C[C@H](C)[C@H](CN(C)Cc2ccc(C(=O)Nc3ccccc3N)cc2)Oc2c(NC(=O)c3ccncc3)cccc2C1=O | u | -1 | -1 | T cruzi growth-2=105*;T cruzi growth-3=83;3T3 cytotox=5;NIH3T3 tox 2=u
O=C(c1cccc(F)c1)N1CCCCN2[C@H](CO)[C@H](c3ccc(/C=C/c4ccccc4)cc3)[C@@H]2C1 | 114* | x | 0 | T cruzi growth-2=100*;T cruzi growth-3=110*;3T3 cytotox=34;NIH3T3 tox 2=99*
COc1ccc(NC(=O)N(C)C[C@H]2Oc3ccc(NC(=O)Cn4cnnn4)cc3CC(=O)N([C@H](C)CO)C[C@@H]2C)cc1 | 33 | 1 | 6
COc1ccc(S(=O)(=O)Nc2ccc3c(c2)CC(=O)N([C@@H](C)CO)C[C@H](C)[C@@H](CN(C)S(=O)(=O)c2ccccc2)O3)cc1 | 9 | 0 | 0
COc1ccc(CN(C)C[C@H]2OCCCC[C@H](C)Oc3ccc(NC(=O)Nc4cccc5ccccc45)cc3C(=O)N([C@H](C)CO)C[C@H]2C)cc1 | u | 2 | -1 | T cruzi growth-2=98*;T cruzi growth-3=106*;3T3 cytotox=28;NIH3T3 tox 2=55*
CN1C(=O)c2cc(NC(=O)c3ccc(F)c(F)c3)ccc2OC[C@@H]2O[C@@H](CC(=O)N[C@@H]3CCN(Cc4ccccc4)C3)CC[C@@H]21 | 112* | x | -1 | T cruzi growth-2=102*;T cruzi growth-3=86;3T3 cytotox=32;NIH3T3 tox 2=39*
Cc1ccc(-c2ccc3c(c2)O[C@@H](CN(C)C(=O)C2CC2)[C@@H](C)CN([C@@H](C)CO)S3(=O)=O)cc1 | 67 | x | 0
CCC(=O)NC[C@@H]1[C@@H](c2ccc(C3=CCCC3)cc2)[C@H](CO)N1C(C)=O | 94 | x | 1
CN1c2ccc(C3=CCCCC3)cc2[C@@H]2[C@@H](CCN2S(=O)(=O)c2ccc(F)cc2)[C@H]1CO | 71 | x | 0
OC[C@@H]1[C@@H](c2ccc(C#Cc3ccccc3F)cc2)[C@H]2CN(CC3CCOCC3)CCCCN12 | 88 | x | 0
Cc1c(NC(=O)CN(c2ccc3c(c2)OCCO3)S(C)(=O)=O)c(=O)n(-c2ccccc2)n1C | x | 0 | x
C[C@H]1CCCCO[C@H](CN(C)C(=O)Nc2cccc3ccccc23)[C@@H](C)CN([C@@H](C)CO)C(=O)c2cc(NC(=O)Nc3ccc(F)cc3)ccc2O1 | 17 | x | -2
C[C@@H]1CN([C@H](C)CO)S(=O)(=O)c2ccc(-c3ccc(F)cc3)cc2O[C@H]1CN(C)C(=O)C1CCCCC1 | 53 | x | -2
O=S(=O)(c1ccc(F)cc1)N1C[C@@H]2[C@H](c3ccccc31)[C@H](CO)N2Cc1ccccc1Cl | 83 | x | -4
COc1ccc(C#Cc2cnc3c(c2)C(=O)N([C@@H](C)CO)C[C@@H](C)[C@@H](CN(C)C(=O)CC2CC2)O3)cc1 | 56 | 0 | -2
C[C@@H]1CN([C@@H](C)CO)C(=O)c2cc(C#CCc3ccccc3)cnc2O[C@H]1CN(C)CC1CCOCC1 | -23 | 0 | 0
O=C(Nc1cccc(F)c1)N1CC(=O)N2[C@H](CO)[C@H](c3ccc(-c4cccc(F)c4)cc3)[C@@H]2C1 | x | x | 0
CN(C)c1ccc2c(c1)[C@H]1C[C@H](CC(=O)NCC3CC3)O[C@@H](CO)[C@H]1O2 | 35 | -3 | 19
C[C@H]1CCCCO[C@@H](CN(C)Cc2ccc(C(F)(F)F)cc2)[C@@H](C)CN([C@@H](C)CO)C(=O)c2cc(NS(=O)(=O)c3cccs3)ccc2O1 | 112* | 0 | -1 | T cruzi growth-2=90;T cruzi growth-3=58;3T3 cytotox=18;NIH3T3 tox 2=105*
O=S(=O)(Nc1ccc(Cl)cn1)c1cccc(S(=O)(=O)c2ccccc2)c1 | x | 0 | x
CO[C@H]1CN(C)C(=O)c2cc(NC(=O)NC(C)C)ccc2OC[C@H](C)N(CCC(F)(F)F)C[C@@H]1C | 39 | x | -1
CCCN1C[C@H](C)[C@@H](OC)CN(C)C(=O)c2cc(NC(=O)Nc3cccc(F)c3)ccc2OC[C@H]1C | -13 | x | 3
O=C(CN1CCOCC1)N1CCCCN2[C@H](CO)[C@@H](c3ccc(-c4ccccc4F)cc3)[C@H]2C1 | 22 | x | -2
O=C(Nc1cccc(F)c1)N1CCCCN2[C@H](CO)[C@H](c3ccc(-c4ccncc4)cc3)[C@H]2C1 | 105* | x | -1 | T cruzi growth-2=112*;T cruzi growth-3=54;3T3 cytotox=1;NIH3T3 tox 2=53*
Cc1noc(C)c1NC(=O)N[C@H]1CC[C@@H](CC(=O)NCCCN(C)C)O[C@@H]1CO | u | 0 | 1 | T cruzi growth-2=32;T cruzi growth-3=-54;3T3 cytotox=15;NIH3T3 tox 2=-11
SMILES | T cruzi growth-1 | IDH1 R132H inh | KDM4C inh | others
CC(C)CC#Cc1ccc2c(c1)O[C@@H](CN(C)Cc1cncnc1)[C@H](C)CN([C@@H](C)CO)S2(=O)=O | 82 | 0 | 2
C[C@H]1CN([C@@H](C)CO)S(=O)(=O)c2ccc(C3=CCCC3)cc2O[C@H]1CN(C)Cc1cncnc1 | 7 | 1 | 0
O=C(COc1cc(Cl)c(Cl)cc1Cl)Nc1ccccc1C(=O)N1CCCCC1 | x | 0 | x
CCCC#Cc1ccc([C@@H]2[C@H](CO)N3CCCCN(C(=O)c4ccc5c(c4)OCO5)C[C@@H]23)cc1 | u | x | -2 | T cruzi growth-2=106*;T cruzi growth-3=38;3T3 cytotox=30;NIH3T3 tox 2=103*
Cc1ccc(S(=O)(=O)N(C)C[C@H]2OCCCC[C@H](C)Oc3ccc(NS(=O)(=O)c4ccc(Cl)cc4)cc3C(=O)N([C@H](C)CO)C[C@@H]2C)cc1 | 97* | x | -1 | T cruzi growth-2=100*;T cruzi growth-3=119*;3T3 cytotox=17;NIH3T3 tox 2=11
Cc1cccc(S(=O)(=O)N2CCCCN3[C@@H](CO)[C@@H](c4ccc(-c5cccnc5)cc4)[C@@H]3C2)c1 | 55 | x | -2
C[C@@H]1CN([C@@H](C)CO)S(=O)(=O)c2ccc(C3=CCCC3)cc2O[C@H]1CN(C)Cc1ccccn1 | x | x | 0
COc1ccccc1-n1c(CN2C(=O)c3ccccc3C2=O)nc2ccccc2c1=O | x | 0 | x
C[C@@H]1CCCCO[C@@H](CN(C)Cc2ccccc2)[C@@H](C)CN([C@H](C)CO)C(=O)c2cc(NC(=O)Nc3ccc4c(c3)OCO4)ccc2O1 | 43 | 0 | -1
CC(C)C#Cc1ccc([C@H]2[C@H](CO)N3CCCCN(C(=O)Nc4ccccc4)C[C@@H]23)cc1 | 32 | x | 0
CC(C)CC#Cc1ccc([C@@H]2[C@H](CO)N3CCCCN(C(=O)Nc4ccccc4)C[C@@H]23)cc1 | 59 | x | 1
CC(C)C(=O)Nc1ccc2c(c1)C(=O)N(C)[C@H]1CC[C@H](CC(=O)NCC3CC3)O[C@H]1CO2 | -31 | x | 4
